Data set [1] in a line: Antiproliferative activity against human BkPC-3 cells after 24 hrs by MTT assay. Type of data set: functional, cell-based. Conditions: BkPC-3, 24 h. The gist of the method: (§1)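 Cells were seeded at 3000 per well and incubated 24 h at 37 °C. Compounds were added in triplicate with 10% FBS: 0.1-10 or 0.1-20 µM for cancer lines, 3.125-400 µM for MCF-10A. Viability was read by MTT absorbance at 595 nm, with IC50 fitted from the curves. DMSO stocks were 20 mM.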
(In general: Tetrazolium dyes change colour on reduction, which living cells bring about.)

For data set [2], the target named is T1, Signal transducer and activator of transcription 1-alpha/beta (Homo sapiens) (UniProt P42224).
T1 sequence (whole entry): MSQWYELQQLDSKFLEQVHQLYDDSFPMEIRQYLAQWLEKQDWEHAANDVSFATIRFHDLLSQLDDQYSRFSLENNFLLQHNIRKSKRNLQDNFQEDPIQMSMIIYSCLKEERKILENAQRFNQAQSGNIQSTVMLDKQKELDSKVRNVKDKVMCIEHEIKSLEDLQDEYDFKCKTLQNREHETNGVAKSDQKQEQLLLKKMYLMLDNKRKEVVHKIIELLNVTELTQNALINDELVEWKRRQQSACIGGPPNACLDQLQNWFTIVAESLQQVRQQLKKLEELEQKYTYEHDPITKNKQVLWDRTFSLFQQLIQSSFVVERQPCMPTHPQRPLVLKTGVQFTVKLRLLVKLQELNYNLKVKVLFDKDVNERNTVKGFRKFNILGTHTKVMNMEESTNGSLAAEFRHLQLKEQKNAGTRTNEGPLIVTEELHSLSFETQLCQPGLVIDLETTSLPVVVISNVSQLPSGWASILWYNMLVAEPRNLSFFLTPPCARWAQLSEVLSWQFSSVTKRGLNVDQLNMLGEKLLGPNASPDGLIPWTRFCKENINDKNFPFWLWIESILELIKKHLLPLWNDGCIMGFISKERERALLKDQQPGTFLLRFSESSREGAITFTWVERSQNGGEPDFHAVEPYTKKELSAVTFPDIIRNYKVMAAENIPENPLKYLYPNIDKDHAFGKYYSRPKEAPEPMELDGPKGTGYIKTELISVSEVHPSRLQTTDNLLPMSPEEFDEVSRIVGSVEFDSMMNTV
Kind of data set: Binding affinity to STAT1 (unknown origin) after 30 mins by fluorescence polarization assay. The gist of the method:
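A competitive fluorescence polarization assay measured displacement of fluorescent phosphopeptide from the SH2 domain of purchased STAT1 or STAT5 protein, using the corresponding peptides.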
(Fluorescence polarisation rises when a labelled molecule tumbles more slowly, as on binding a larger partner.)

For data set [3], the target named is T1, Signal transducer and activator of transcription 1-alpha/beta (Homo sapiens). Put plainly: Inhibition of STAT1 dimerization in human MDA-MB-231 cells assessed as inhibition of STAT1-STAT1 DNA binding activity at 5 uM after 24 hrs by EMSA. Type of data set: cell-based. The method, boiled down:
(§2)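 MDA-MB-231 cells were treated at 5 µM for 0-24 h before nuclear extract preparation. Extracts were incubated with biotin-labeled probe for 30 min at room temperature, then analysed by EMSA.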
Background: In EMSA bound probe runs differently from free probe, usually more slowly.

The target is the same in data set [4]. Put plainly: Inhibition of STAT1 in human MDA-MB-231 cells assessed as reduction in CDK2 mRNA level at 5 to 10 uM by RT-PCR analysis. The class given is cell-based. The method, boiled down:
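Total RNA was extracted from treated MDA-MB-231 cells and 1 µg reverse-transcribed. qPCR ran 95 °C 5 min, then 40 cycles of 95 °C 10 s, 60 °C 15 s and 72 °C 15 s, followed by a melt curve from 60 to 95 °C.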

Data set [5] is described as follows: MRT (0 to t) in Sprague-Dawley rat plasma at 10 mg/kg, po measured after 24 hrs by UPLC analysis. Type of data set: ADME, organism-based. The gist of the method:
(§3)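 Rat plasma sampled from 2 min to 24 h after a single i.v. (1 mg/kg) or p.o. (10 mg/kg) dose. Parameters were derived from the concentration-time profiles. The bioanalytical method was validated to FDA guidelines for selectivity, linearity, LLOQ, accuracy, precision, recovery, matrix effect and stability.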

In a further data set the test system is Mus musculus. Put plainly: In vivo inhibition of STAT3 in po dosed BALB/c nude mouse xenografted with human MDA-MB-231 assessed as reduction in p-STAT3 level administered as qd for 32 days by DAB-staining based IHC analysis. Type of data set: functional, organism-based. The method, boiled down:
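Fixed sections of MDA-MB-231 xenograft tumors from orally dosed nude mice were immunostained for p-STAT3, with positive cells visualized by DAB.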

A short description of data set [6]: Initial plasma concentration in Sprague-Dawley rat at 1 mg/kg, iv measured after 24 hrs by UPLC analysis. The class given is ADME, organism-based. The method, boiled down: as §3
In data set [7] the target is T2, Signal transducer and activator of transcription 5A (Homo sapiens) (UniProt P42229).
T2 sequence (whole entry): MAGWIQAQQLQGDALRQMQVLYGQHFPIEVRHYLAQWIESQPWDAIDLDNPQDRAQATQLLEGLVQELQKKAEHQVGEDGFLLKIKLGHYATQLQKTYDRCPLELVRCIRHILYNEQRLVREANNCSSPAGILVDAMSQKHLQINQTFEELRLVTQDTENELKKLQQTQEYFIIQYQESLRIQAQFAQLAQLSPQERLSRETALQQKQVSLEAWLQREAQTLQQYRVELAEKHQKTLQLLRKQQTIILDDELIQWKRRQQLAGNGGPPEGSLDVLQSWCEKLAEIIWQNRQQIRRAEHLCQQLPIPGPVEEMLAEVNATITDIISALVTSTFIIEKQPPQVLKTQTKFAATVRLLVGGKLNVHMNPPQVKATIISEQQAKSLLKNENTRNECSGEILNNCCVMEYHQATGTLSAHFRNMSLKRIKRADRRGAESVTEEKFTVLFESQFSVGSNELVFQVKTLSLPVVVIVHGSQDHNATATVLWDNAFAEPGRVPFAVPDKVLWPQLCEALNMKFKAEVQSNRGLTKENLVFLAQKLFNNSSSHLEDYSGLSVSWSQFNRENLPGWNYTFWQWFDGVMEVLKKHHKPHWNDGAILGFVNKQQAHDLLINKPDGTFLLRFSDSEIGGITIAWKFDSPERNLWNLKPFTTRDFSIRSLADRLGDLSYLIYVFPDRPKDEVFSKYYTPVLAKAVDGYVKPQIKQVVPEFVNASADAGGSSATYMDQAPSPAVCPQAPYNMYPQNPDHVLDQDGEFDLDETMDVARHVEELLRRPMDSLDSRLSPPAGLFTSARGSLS
Put plainly: Inhibition of STAT5 dimerization in human MDA-MB-231 cells assessed as inhibition of STAT5-STAT5 DNA binding activity at 5 uM after 24 hrs by EMSA. Type of data set: cell-based. The method, boiled down:
as §2

A short description of data set [8]: AUC (0 to infinity) in Sprague-Dawley rat plasma at 1 mg/kg, iv measured after 24 hrs by UPLC analysis. Also on record: dose 1 mg/kg, time infinity, route intravenous. The class given is ADME, organism-based. The method, boiled down: as §3
Another data set deals with MDA-MB-231. Put plainly: Antiproliferative activity against human MDA-MB-231 cells after 24 hrs by MTT assay. Conditions: MDA-MB-231, 24 h. The class given is functional, cell-based. The gist of the method:
as §1

In data set [9] the target is Signal transducer and activator of transcription 3 (Homo sapiens, UniProt P40763). Conditions: 2.5 to 5 uM.
Sequence of Signal transducer and activator of transcription 3 (P40763 whole entry): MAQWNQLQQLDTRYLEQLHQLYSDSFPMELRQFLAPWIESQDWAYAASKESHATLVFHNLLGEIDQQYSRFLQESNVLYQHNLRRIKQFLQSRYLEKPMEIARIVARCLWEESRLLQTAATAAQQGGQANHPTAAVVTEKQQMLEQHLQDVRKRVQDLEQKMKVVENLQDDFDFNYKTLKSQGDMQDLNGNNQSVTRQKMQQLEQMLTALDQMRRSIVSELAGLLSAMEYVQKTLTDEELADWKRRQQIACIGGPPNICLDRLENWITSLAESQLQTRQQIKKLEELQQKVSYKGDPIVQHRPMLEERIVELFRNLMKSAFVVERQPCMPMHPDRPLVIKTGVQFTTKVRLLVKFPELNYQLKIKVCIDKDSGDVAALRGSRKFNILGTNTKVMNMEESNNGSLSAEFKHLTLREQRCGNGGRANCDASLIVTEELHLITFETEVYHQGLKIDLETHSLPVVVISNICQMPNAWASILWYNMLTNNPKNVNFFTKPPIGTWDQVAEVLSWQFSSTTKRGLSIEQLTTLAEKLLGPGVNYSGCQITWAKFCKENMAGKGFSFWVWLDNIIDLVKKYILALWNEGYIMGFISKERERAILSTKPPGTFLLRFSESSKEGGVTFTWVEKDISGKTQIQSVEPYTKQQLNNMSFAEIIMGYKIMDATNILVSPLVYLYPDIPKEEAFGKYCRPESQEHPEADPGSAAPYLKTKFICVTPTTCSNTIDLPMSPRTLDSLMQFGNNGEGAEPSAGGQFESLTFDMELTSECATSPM

From ChEMBL document CHEMBL4007452, “Discovery of an Orally Selective Inhibitor of Signal Transducer and Activator of Transcription 3 Using Advanced Multiple Ligand Simultaneous Docking” (J Med Chem, 2017) come the findings set out here.

The structures appear in SMILES notation. pIC50: −log10 of the molar value. Calls of active or inactive are those of the source. The calls are words filed in the database; no cut-off is given here.

The term pIC50 denotes −log10 of the IC50, conventionally taken in molar units. The low end stands for a high IC50, the high end for a low IC50. For orientation: MRT last means the average time that molecules of a dose stay in the body. The AUC(0-inf) is total exposure, with the tail of the curve extrapolated. A higher AUC(0-inf) goes with high exposure. For the molecule `NS(=O)(=O)c1cccc2c1C(=O)C=C(Nc1ccccc1N1CCNCC1)C2=O`, the pIC50 in data set [1] is 5.29; in the data set on MDA-MB-231, 6.15. In addition, the result in data set [2] was inactive. Moreover, the inhibition entry in data set [3] and in data set [9] was “Active” in each case. The inhibition result in [4] and in data set [7] was “inactive” each time. Further, in data set [5], the mean residence time (MRT last) at 24 h came out at 1.87 h. In the data set on Mus musculus, the inhibition result is “Dose-dependent effect”. Also, in data set [6], the C0 at 24 h was 382 ng/mL. In [8], the area under the curve AUC(0-inf) was 199 ng·h/mL.
